Test [1] in a line: In vitro affinity against Dopamine receptor D4. More on the design: species or system Bos taurus.
Test [2] has as its target T1, 5-hydroxytryptamine receptor 2B (Rattus norvegicus, UniProt P30994). The test is described as follows: Compound was evaluated for antagonism against serotonin (5-hydroxytryptamine 2B receptor ) receptor. It is filed as functional. Conditions: read-out: pA2 (converted). The method, boiled down: (§1)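 Rat stomach fundus strips in modified Krebs solution, 37 °C, carbogen-aerated organ baths; serotonin cumulative concentration-response curves (0.01 nM-10 µM), runs alternating with and without antagonist, 60 min rest between. Antagonism expressed as pA2 (-log antagonist concentration maintaining response when agonist doubled); 3-4 replicate experiments.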

Test [3] addresses T2, 5-hydroxytryptamine receptor 2A (Rattus norvegicus, UniProt P14842). Kind of test: In vitro affinity against serotonin 5-hydroxytryptamine 2A receptor.
Test [4] addresses T2, 5-hydroxytryptamine receptor 2A. The test is described as follows: In vitro affinity against serotonin ( 5-hydroxytryptamine 2A receptor ) receptor. In a few lines: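 Rat frontal cortex membranes (male Sprague-Dawley), preincubated 37 °C 15 min to remove endogenous 5-HT, in Tris-HCl pH 8.07 with 4 mM CaCl2 and 0.1% ascorbic acid. [3H]ketanserin competition in triplicate, 1 µM methysergide masking as required, 30 min at 37 °C; filtration on PEI-soaked GF/C, scintillation counting; two replicate experiments.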

Test [5] has as its system Mus musculus. Kind of test: Antipsychotic activity was determined in mice or rat within 20-30 min of administration.
The subject of test [6] is Mus musculus. The test is described as follows: Effective dose administered in catalepsy test in mice (in vivo). It is filed as functional. In a few lines: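 Mice (n = 6-12) tested 30 min after dosing: forepaws on one horizontal wire, hindpaws on another 6 cm away and 2 cm lower. Posture held over 30 s counted as catalepsy; ED50 by Litchfield-Wilcoxon method.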
The test system of test [7] is Mus musculus. The test is described as follows: Effective dose administered in apomorphine induced climbing test in mice (in vivo). It is filed as functional.
In test [8] the target is D(1A) dopamine receptor (Rattus norvegicus, UniProt P18901). Kind of test: In vitro affinity against Dopamine receptor D1.
For test [9], the system named is Mus musculus. Kind of test: Effective dose administered in apomorphine induced climbing test in mice (in vivo); Value ranges from 0.8-1.44. It is filed as functional.
Test [10] concerns the target T1, 5-hydroxytryptamine receptor 2B. The test is described as follows: Compound was evaluated for antagonism against serotonin (5-hydroxytryptamine 2B) receptor. It is filed as functional. Conditions: read-out: pA2 (converted). In a few lines: as §1
In test [11] the target is T3, 5-hydroxytryptamine receptor 2C (Homo sapiens) (UniProt P28335).
T3 sequence (whole entry): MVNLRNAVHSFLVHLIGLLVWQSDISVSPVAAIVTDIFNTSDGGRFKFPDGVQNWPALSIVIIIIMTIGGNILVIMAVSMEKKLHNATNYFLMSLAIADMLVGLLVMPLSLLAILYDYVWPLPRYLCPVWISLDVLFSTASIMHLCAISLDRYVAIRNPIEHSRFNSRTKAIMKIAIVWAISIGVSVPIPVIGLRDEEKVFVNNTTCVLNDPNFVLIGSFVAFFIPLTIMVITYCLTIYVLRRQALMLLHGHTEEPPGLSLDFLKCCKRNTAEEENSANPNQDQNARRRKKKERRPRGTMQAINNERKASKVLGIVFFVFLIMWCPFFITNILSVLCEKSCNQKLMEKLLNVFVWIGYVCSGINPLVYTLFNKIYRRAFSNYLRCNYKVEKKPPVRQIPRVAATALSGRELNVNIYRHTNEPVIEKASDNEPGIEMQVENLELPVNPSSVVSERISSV
The settings on record: Bos taurus; 10e-6 M.

Test [12] has as its target T3, 5-hydroxytryptamine receptor 2C (Homo sapiens). Conditions: Bos taurus; 10e-6 M. This is another data set of the same source.

The values below come from ChEMBL document CHEMBL1133541, “Conformationally constrained butyrophenones with affinity for dopamine (D(1), D(2), D(4)) and serotonin (5-HT(2A), 5-HT(2B), 5-HT(2C)) receptors: synthesis of aminomethylbenzo[b]furanones and their evaluation as antipsychotics” (J Med Chem, 2000).

By Ki is commonly meant a dissociation constant, usually derived from enzyme kinetics or from competition with a known ligand. A low value points to tighter binding. Usually ED50 stands for the dose that gives a 50% effect, or the effect in half of the subjects. The low end stands for an effect at a small dose, the high end for a need for a large dose. As a reminder, the Inhibition is the percentage by which the read-out fell short of the control. Low values mean a weak effect, high ones a strong effect.

T1 sequence (P30994 whole entry): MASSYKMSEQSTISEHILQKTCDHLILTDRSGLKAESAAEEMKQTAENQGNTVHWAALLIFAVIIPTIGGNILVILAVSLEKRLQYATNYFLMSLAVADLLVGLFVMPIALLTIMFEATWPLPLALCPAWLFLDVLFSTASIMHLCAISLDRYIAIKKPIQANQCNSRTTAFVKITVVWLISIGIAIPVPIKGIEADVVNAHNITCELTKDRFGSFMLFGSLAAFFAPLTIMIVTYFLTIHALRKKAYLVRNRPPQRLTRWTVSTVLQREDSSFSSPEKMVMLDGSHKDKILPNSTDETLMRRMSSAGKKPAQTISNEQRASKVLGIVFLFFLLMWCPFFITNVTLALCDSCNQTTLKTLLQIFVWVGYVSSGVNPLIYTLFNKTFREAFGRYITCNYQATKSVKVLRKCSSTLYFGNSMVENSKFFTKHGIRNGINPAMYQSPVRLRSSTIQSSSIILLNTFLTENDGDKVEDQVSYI
T2 sequence (P14842 whole entry): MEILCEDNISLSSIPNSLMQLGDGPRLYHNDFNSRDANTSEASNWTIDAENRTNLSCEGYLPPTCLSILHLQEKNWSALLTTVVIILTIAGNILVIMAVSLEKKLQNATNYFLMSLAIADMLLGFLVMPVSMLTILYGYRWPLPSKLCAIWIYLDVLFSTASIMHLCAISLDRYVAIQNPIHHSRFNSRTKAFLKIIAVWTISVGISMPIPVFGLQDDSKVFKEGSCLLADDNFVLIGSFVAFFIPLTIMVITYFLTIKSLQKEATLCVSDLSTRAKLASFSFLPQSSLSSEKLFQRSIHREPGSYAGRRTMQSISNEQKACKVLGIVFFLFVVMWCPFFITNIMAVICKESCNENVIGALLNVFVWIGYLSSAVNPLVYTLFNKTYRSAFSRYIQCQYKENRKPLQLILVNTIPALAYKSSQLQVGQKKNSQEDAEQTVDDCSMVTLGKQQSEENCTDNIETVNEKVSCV
Sequence of D(1A) dopamine receptor (P18901 whole entry): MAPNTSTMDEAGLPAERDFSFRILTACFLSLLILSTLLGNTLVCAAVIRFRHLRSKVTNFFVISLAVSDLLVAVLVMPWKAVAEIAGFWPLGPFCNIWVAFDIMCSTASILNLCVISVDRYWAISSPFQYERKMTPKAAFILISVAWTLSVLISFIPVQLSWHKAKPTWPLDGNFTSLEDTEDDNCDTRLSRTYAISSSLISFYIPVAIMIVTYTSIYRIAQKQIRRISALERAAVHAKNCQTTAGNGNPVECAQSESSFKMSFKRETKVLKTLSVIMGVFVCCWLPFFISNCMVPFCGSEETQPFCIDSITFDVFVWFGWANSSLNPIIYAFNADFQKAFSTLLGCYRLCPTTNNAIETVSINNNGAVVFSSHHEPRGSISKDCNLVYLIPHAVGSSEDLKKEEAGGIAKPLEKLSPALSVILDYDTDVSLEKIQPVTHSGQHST

Turning to `CN1CCN(C2=Nc3cc(Cl)ccc3Nc3ccccc32)CC1` [CLOZAPINE], the “Log Ki” value in [1] is -7.42.

As for `O=C(CCCN1CCC(O)(c2ccc(Cl)cc2)CC1)c1ccc(F)cc1` [HALOPERIDOL], in test [1], the “Log Ki” value was -8.2.

As for `COc1ccccc1N1CCN(CC2CC(=O)c3ccoc3C2)CC1` (stereo not given), the Kb in [2] was 646 nM. Moreover, the inhibitory constant (Ki) in [3] is 2290 nM.

As to `O=C1CC(CN2CCN(c3ncccn3)CC2)Cc2occc21` (stereo not given), the Kb in test [2] is 1820 nM. The Ki in [3] is over 100000 nM.

Regarding `O=C1CC(CN2CCN(c3ccccc3)CC2)Cc2occc21` (stereo not given), in test [2], the Kb was over 100000 nM. Also, the affinity in test [4] corresponds to a Ki of 21.9 nM.

`O=C1CC(CN2CCC(c3noc4cc(F)ccc34)CC2)Cc2occc21` (stereo not given): the Kb in [2] was 245 nM. In addition, in [1], the “Log Ki” value is given as -7.68. Moreover, the ED50 turned out to be 0.48 mg/kg in test [5], 3.84 mg/kg in test [6] and 0.34 mg/kg in test [7]. Moreover, the Ki was 10.7 nM in test [3] and 28.8 nM in test [8].

For the compound `O=C1CC(CN2CCC(C(=O)c3ccc(F)cc3)CC2)Cc2occc21` (stereo not given), the ED50 in [9] was 0.95 mg/kg; in [5] it was 1.21 mg/kg; in test [6] it was 3.44 mg/kg. Moreover, the “Log Ki” value in test [1] is recorded as -7.04. The Ki in test [4] was 51.3 nM; in test [8] it was 195 nM. Further, the Kb in test [10] is 195 nM.

For `O=C(CCCCN1CCN(CC2CC(=O)c3ccoc3C2)CC1)c1ccc(F)cc1` (stereo not given), in test [2], the Kb is 589 nM. Affinity in test [3] was put at a Ki of 1260 nM. The same compound gave an Inhibition in test [11] of 44.3%.

On to `O=C1CC(CN2CCN(c3ccccn3)CC2)Cc2occc21` (stereo not given), for which, in test [2], the Kb is 3470 nM. The Ki in test [3] is 8320 nM.

For the compound `O=C(CCCN1CCN(CC2CC(=O)c3ccoc3C2)CC1)c1ccc(F)cc1` (stereo not given), in test [2], the Kb was 437 nM. The Ki in test [3] was 955 nM. The compound also displayed an Inhibition in [12] of 3.7%.
